Data published in PubChem BioAssay.
Unmarked numbers belong to inactive results. Results filed as inconclusive are left out. Active and inactive are the calls of the source.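 The calls were made as follows, unless noted: active = growth inhibition above 25% in both replicates, a cutoff set 3 SD above the mean; inconclusive = above 25% in only one replicate; inactive = the rest.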

What was measured:
[1] = S. cerevisiae growth inhibition in permissive medium (OD615), pilot counter-assay for S. cerevisiae lifespan shortening project, permissive growth control (AID 705); conditions: OD615, 24 h, at 10 µM, hits give high values
Summary of the method: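 System: Engineered DeaD yeast | Buffer or medium: SC raffinose/galactose permissive medium | Incubation: Cells pre-grown 4 h, then 24 h compound exposure, 30 °C humidified | Measured by: Absorbance (optical density) at 615 nm | Read-out: Reduction in yeast growth (OD615)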

[2] = S. cerevisiae growth inhibition in restrictive medium, OD615, pilot screen, restrictive growth control, yeast lifespan reduction project (AID 706;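 active = growth inhibition above a set limit, 3 SD over mean compound inhibition, in both replicates, cut at about 43% in these data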;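 also: modified DeaD lifespan yeast strain shifted to restrictive glucose medium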); conditions: OD615, 48 h, at 10 µM, hits give high values
Summary of the method: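 Material: modified S. cerevisiae; Medium: glucose-based CSMM-D restrictive medium; Compound dosing: one concentration, 10 µM final, 0.25% DMSO; Incubation: 48 h compound exposure at 30 °C; Measured by: OD615.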

[3] = doxorubicin toxicity protection in MRP-1 cells – H69AR cells, CellTiter-Glo, duplicate, MRP-1 activator project, pilot screen (AID 807;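 active = viability increase at or above a cutoff of the median across tested compounds plus 3 SD, cut at about 8.5% in these data, passing the limit was not always enough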;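 also: compound pretreatment 18-22 h then 72 h combined with doxorubicin; 0% = doxorubicin alone and 100% = vehicle without doxorubicin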); conditions: H69AR viability with doxorubicin, CellTiter-Glo luminescence; at 10 µM; hits give high values
[4] = viability of HCT116 without oncogenic beta-catenin – human colon tumor cells, pilot screen (AID 823;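 active = cell viability at or below a set limit in both duplicate runs, the limit being the all-compound median minus 4 SD, cut at about 23% in these data, passing the limit was not always enough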;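 also: 0% = wells killed by 20 µM Hyamine and 100% = untreated DMSO cell wells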); conditions: HCT116 beta-catenin knockout viability, CellTiter-Glo, 60 h; at 10 µM; hits give low values
[5] = viability of PTEN-null HCT116 cells – cell-based, HCT116 clonal line, CellTiter-Glo, pilot screen (AID 824;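 active = viability at or below 27.92% in each of two runs, the all-compound median minus 4 SD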;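 also: 0% = 20 µM Hyamine control and 100% = vehicle cell control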); conditions: HCT116 PTEN-deleted viability, 60 h, at 10 µM, hits give low values
[6] = RAM pathway blockade in budding yeast – dse1pr::URA3 reporter, 5-FOA selection, pilot screen (AID 869;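 active = inhibition over a set limit, the all-compound mean plus 3 SD, in both replicate runs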;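 also: 0% = DMSO wells with no growth and 100% = 10 µM 1-NA-PP1 with full growth; RAM network block rescues cells from 5-FOA so hits raise OD615 growth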); conditions: S. cerevisiae dse1pr::URA3 5-FOA growth, OD615, 2 d; at 10 µM; hits give high values; strain carries analog-sensitive mutant Cbk1 kinase
[7] = RAM signaling pathway blockade in yeast – S. cerevisiae, Pdr1DBD-CYC8 efflux-inhibited sensitized strain, primary screen (AID 1298;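 active = RAM network inhibition above 8.4% in each of two replicates, 3 SD over the compound average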;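 also: 0% = DMSO untreated cells without growth and 100% = 10 µM 1-NA-PP1 full growth; higher means more yeast growth rescued from 5-FOA killing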); conditions: S. cerevisiae cbk1-as DSE1-URA3 strain, 5-FOA growth OD615, 2 d; at 50 µM; hits give high values

SMILES	growth inhibition [1] [%]	growth inhibition [2]	viability increase [3] [%]	viability [4] [%]	viability [5]	inhibition [6] [%]	RAM network inhibition [7] [%]
Cc1ccccc1CNc1nc(N)n(-c2ccccc2)n1	-0.29	2.71%	-1.74	104	98.1%	0.48	4.87
O=C1c2ccccc2C(O)N1Cc1ccc2c(c1)OCO2 (configuration not stated)	4.13	-0.895%	-0.74	103	106%	0.38	1.6
CCOC(=O)c1nnn(-c2nonc2N)c1CN(C)Cc1ccccc1	-7.27	-11.5%	-4.12	84	88.1%	2.05	4.2
CCOC(=O)c1sc(NC(=O)c2ccco2)nc1C	-9.56	-2.94%	-1.31	94.5	91.8%	1.66	3.98
COc1ccc(C(c2sc3ncnn3c2O)N2CCN(c3ccccc3F)CC2)cc1OC (configuration not stated)	0.27	11.7%	1.69	103	92%	1.3	1.06
CCC(=O)NCc1nc2ccccc2n1Cc1ccccc1F	-7.37	-27%	-0.04	99.1	99.2%	0.885	2.45
CCC(C)NC(=O)c1ccc(NC(=O)C2CCCO2)cc1 (configuration not stated)	-6.02	-6.03%	3.38	100	100%	4.56	1.78
COc1ccc(Cc2nc(-c3ccc(Br)o3)no2)cc1OC	-14.4	-3.81%	-0.22	92.2	81.2%	0.995	4.17
COc1ccc(-n2cnnc2)cc1	-1.44	-0.83%	-2.88	98.2	101%	1.05	-0.78
COc1cc(NS(=O)(=O)c2ccc3c(c2)oc(=O)n3C)cc(OC)c1OC	-3.74	0.425%	-4.97	41.9	35.5%	-0.355	2.41
CN(C)c1cc(-c2ccccc2)nc(N)n1	-13.3	-15.5%	-6.2	64.2	55.8%	2.73	0.09
O=C(Nc1ncc(Br)s1)C(Cc1ccccc1)n1cccc1 (configuration not stated)	-17.7	-13.6%	-6.2	63.7	58%	2.83	-0.21
COc1ccc(N2C(=O)C(CC(=O)O)S/C2=C\C(C)=O)cc1 (configuration not stated)	-7.45	-2.82%	-0.23	98	99.4%	0.95	3.43
CCCCn1c(CNC(=O)CC)nc2ccccc21	-4.54	-9.44%	-2.1	103	102%	0.825	1.89
COc1ccc(OC)c(N(CC(=O)NCc2ccccn2)S(C)(=O)=O)c1	-0.79	-6.94%	-2.27	98.1	96.3%	1.44	0.46
O=C(COc1ccccc1)Nc1ccc(S(=O)(=O)N2CCCC2)cc1	-12.9	-12.5%	-1.84	99.5	88.7%	2.33	2.76
CCc1ccc(C2CC(c3ccc(C)cc3)Nc3nc(N)nn32)cc1 (configuration not stated)	-5.94	-9.54%	2.61	106	93.6%	2.66	8.09
CC(=O)NC1(c2ccccc2)CCN(Cc2nnnn2C(C)(C)C)CC1	-11.8	-17.9%	-0.8	102	96%	3.53	1.62

SMILES	growth inhibition [1] [%]	growth inhibition [2]	viability increase [3] [%]	viability [4] [%]	viability [5]	inhibition [6] [%]	RAM network inhibition [7] [%]
Cc1cc2cc(CNC(=O)Cc3cccs3)ccc2n1C	-14.6	3.17%	-4.96	74.9	69%	3.38	8.91
c1ccc2[nH]c(-c3ccnc4ccccc34)nc2c1	0.915	-4.32%	-4.45	102	95.9%	0.605	2.99
CCC(C)NC(=O)c1cc(-c2ccccc2O)on1 (configuration not stated)	-10.7	-4.76%	-1.23	94	86.2%	1.73	2.61
COc1cccc(N2CCN(C3CC(=O)N(c4ccc(Cl)cc4)C3=O)CC2)c1 (configuration not stated)	-8.98	-2.62%	-0.33	96.2	91.6%	0.57	5.46
Cc1cc(C)nc(NS(=O)(=O)c2ccc(NC(=O)c3ccco3)cc2)n1	-5.44	-11.7%	-1.87	100	95.9%	0.26	2.44
O=c1cnn(-c2ccccc2)c(-c2ccccc2)c1	-15.7	-5.25%	-6.23	31.1	24% (active)	2.04	1.25
Cc1ccc(NS(=O)(=O)c2ccc3c(c2)oc(=O)n3C)cc1F	-11	-10.8%	0.32	89.1	86.1%	1.1	3.85
Cn1cnc2c1c(=O)n(Cc1ccccc1)c(=O)n2C	-14.8	-14.2%	-1.66	106	97%	3.59	0.42
CS(=O)(=O)c1ccc2nc(NC(=O)C3CCCCC3)sc2c1	-0.52	-7.79%	-7.36	72.2	77.3%	0.96	0.41
COc1ccc(N2C(=O)CCC(C(=O)Nc3ccccn3)C2c2ccc(OC)c(OC)c2)cc1 (configuration not stated)	0.15	-9.93%	-0.12	96.2	96.9%	1.64	0.04
CC12CCC(C(=O)N3CCCc4ccccc43)(CC1=O)C2(C)C (configuration not stated)	-15	-2.7%	-0.39	83.6	87.6%	0.94	0.93
CC(=O)Nc1c(-c2ccccc2)nc2ncccn12	-4.64	-5.57%	-0.33	108	95.4%	2.77	0.97
CCc1ccc(C2CC(c3ccc(Cl)cc3)n3nc(N)nc3N2)cc1 (configuration not stated)	3.64	17.7%	1.85	101	90.4%	1.53	2.02
Clc1ccc(CCNc2ncnc3nc[nH]c23)cc1	12.7	48.5% (active)	0.89	74.7	77%	-0.895	2.97
S=c1sc2c(N3CCOCC3)ncnc2n1-c1ccccc1	-11.6	8.65%	-3.12	102	94.9%	1.64	4.8
O=C(NC1CCCC1)C1C2C=CC3(CN(Cc4cccs4)C(=O)C13)O2 (configuration not stated)	-17.8	-17.1%	-1.96	94.8	101%	0.615	5
Oc1c(/C=N/c2ncn[nH]2)ccc2ccccc12	-9.29	-4.74%	-0.29	98.3	101%	-0.085	-1.12
Cc1cc(C)c(S(=O)(=O)Nc2ccc(OCC(=O)O)cc2)c(C)c1	-6.34	-3.2%	-0.81	93.7	90.5%	-0.28	-0.63
